Measured values taken from ChEMBL document CHEMBL4229382, “Phenylthiazoles with tert-Butyl side chain: Metabolically stable with anti-biofilm activity” (Eur J Med Chem, 2018).
Values after ≈ are worked out from the molar mass of the structure shown. Active and inactive are the calls of the source. The rule behind the calls is not given here.

Columns and labels:
Staphylococcus aureus [1] = assay: Antibacterial activity against methicillin-resistant Staphylococcus aureus 2658 RCMB after 18 hrs by broth microdilution assay; type: functional
Method in brief: (§1)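 Broth microdilution: inoculum from 0.5 McFarland suspension diluted to about 5 × 10^5 CFU/mL. Media were cation-adjusted Mueller-Hinton broth for staphylococci, brain heart infusion for E. faecium, and tryptone soya broth for E. faecalis, S. pneumoniae and L. monocytogenes.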

Staphylococcus aureus [2] = assay: Antibacterial activity against methicillin-resistant Staphylococcus aureus NRS123 USA400 assessed as change in MIC after 14 serial passages by broth microdilution assay
Staphylococcus aureus [3] = assay: Inhibition of biofilm formation in methicillin-resistant Staphylococcus aureus NRS384 USA300 at 1 time MIC after 24 hrs by crystal violet staining-based spectrophotometric analysis relative to control; set-up: scale not given: the % may be the effect or the level left
[4] = Safety index, ratio of cytotoxicity against human Caco2 cells at 32 ug/ml after 2 hrs by MTS assay to antibacterial activity against methicillin-resistant Staphylococcus aureus; type: toxicity, cell-based; details: Caco-2 cells
Caco-2 = assay: Cytotoxicity against human Caco2 cells at 32 ug/ml after 2 hrs by MTS assay; type: cell-based; details: caco-2, 2 h
Method in brief: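 Caco-2 cells grown in DMEM with 20% FBS, non-essential amino acids and penicillin-streptomycin, 37 °C, 5% CO2; exposed in triplicate to compounds (16, 32, 64 µg/mL) for 2 h; MTS added, 4 h further incubation, OD490 read; viability as percent of DMSO-treated controls; two independent experiments.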

Staphylococcus aureus [5] = assay: Inhibition of biofilm formation in methicillin-resistant Staphylococcus aureus NRS384 USA300 at 2 times MIC after 24 hrs by crystal violet staining-based spectrophotometric analysis relative to control; set-up: scale not given: the % may be the effect or the level left
Staphylococcus aureus [6] = assay: Antibacterial activity against methicillin-resistant Staphylococcus aureus NRS385 after 18 hrs by broth microdilution assay; type: functional; details: NRS385, 18 h; method in brief: as §1
[7] = tested on: Staphylococcus epidermidis; assay: Antibacterial activity against methicillin-resistant Staphylococcus epidermidis NRS101 after 18 hrs by broth microdilution assay; type: functional; details: NRS101, 18 h; method in brief: as §1
Staphylococcus aureus [8] = assay: Inhibition of biofilm formation in methicillin-resistant Staphylococcus aureus NRS384 USA300 after 24 hrs by crystal violet staining-based spectrophotometric analysis
Staphylococcus aureus [9] = assay: Antibacterial activity against methicillin-sensitive Staphylococcus aureus ATCC 6538 after 18 hrs by broth microdilution assay; type: functional; details: ATCC 6538, 18 h; method in brief: as §1
Staphylococcus aureus [10] = assay: Antibacterial activity against methicillin-resistant Staphylococcus aureus NRS384 USA300 after 18 hrs by broth microdilution assay; type: functional; details: NRS384 USA300, 18 h; method in brief: as §1
Enterococcus faecium [11] = assay: Bactericidal activity against vancomycin-resistant Enterococcus faecium ATCC 700221 incubated fo 18 hrs followed by re-plating on tryptic soy agar plates at 37 degC for 18 hrs by broth microdilution assay; details: ATCC 700221, 18 h
Enterococcus faecalis = assay: Antibacterial activity against vancomycin-resistant Enterococcus faecalis ATCC 51299 after 18 hrs by broth microdilution assay; type: functional; details: ATCC 51299, 18 h; method in brief: as §1
Staphylococcus aureus [12] = assay: Antibacterial activity against methicillin-resistant Staphylococcus aureus NRS123 USA400 assessed as reduction in bacterial growth after 2 to 4 hrs by time kill assay; type: functional, organism-based
Method in brief: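 Samples taken at 0, 2, 4, 6, 8, 12 and 24 h were serially diluted in PBS, plated on TSA and incubated ≥18 h for viable CFU/mL. DMSO was the negative control; two independent experiments.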

Enterococcus faecium [13] = assay: Antibacterial activity against vancomycin-resistant Enterococcus faecium ATCC 700221 after 18 hrs by broth microdilution assay; type: functional; details: ATCC 700221, 18 h; method in brief: as §1
[14] = tested on: Staphylococcus epidermidis; assay: Bactericidal activity against methicillin-resistant Staphylococcus epidermidis NRS101 incubated fo 18 hrs followed by re-plating on tryptic soy agar plates at 37 degC for 18 hrs by broth microdilution assay; type: functional; details: NRS101, 18 h
Staphylococcus aureus [15] = assay: Bactericidal activity against vancomycin-resistant Staphylococcus aureus VRS10 incubated fo 18 hrs followed by re-plating on tryptic soy agar plates at 37 degC for 18 hrs by broth microdilution assay; type: functional; details: VRS10, 18 h
Staphylococcus aureus [16] = assay: Bactericidal activity against methicillin-resistant Staphylococcus aureus NRS123 USA400 incubated fo 18 hrs followed by re-plating on tryptic soy agar plates at 37 degC for 18 hrs by broth microdilution assay; type: functional; details: NRS123 USA400, 18 h
Staphylococcus aureus [17] = assay: Bactericidal activity against methicillin-sensitive Staphylococcus aureus NRS107 incubated fo 18 hrs followed by re-plating on tryptic soy agar plates at 37 degC for 18 hrs by broth microdilution assay; type: functional; details: NRS107, 18 h
Staphylococcus aureus [18] = assay: Bactericidal activity against methicillin-resistant Staphylococcus aureus NRS385 incubated fo 18 hrs followed by re-plating on tryptic soy agar plates at 37 degC for 18 hrs by broth microdilution assay; type: functional; details: NRS385, 18 h
Staphylococcus aureus [19] = assay: Antibacterial activity against vancomycin-resistant Staphylococcus aureus VRS10 after 18 hrs by broth microdilution assay; type: functional; details: VRS10, 18 h; method in brief: as §1
Staphylococcus aureus [20] = assay: Bactericidal activity against methicillin-sensitive Staphylococcus aureus ATCC 6538 incubated fo 18 hrs followed by re-plating on tryptic soy agar plates at 37 degC for 18 hrs by broth microdilution assay; type: functional; details: ATCC 6538, 18 h
Staphylococcus aureus [21] = assay: Bactericidal activity against methicillin-resistant Staphylococcus aureus NRS119 incubated fo 18 hrs followed by re-plating on tryptic soy agar plates at 37 degC for 18 hrs by broth microdilution assay; type: functional; details: NRS119, 18 h
Staphylococcus aureus [22] = assay: Bactericidal activity against vancomycin-resistant Staphylococcus aureus VRS12 incubated fo 18 hrs followed by re-plating on tryptic soy agar plates at 37 degC for 18 hrs by broth microdilution assay; type: functional; details: VRS12, 18 h
Staphylococcus aureus [23] = assay: Bactericidal activity against methicillin-resistant Staphylococcus aureus NRS384 USA300 incubated fo 18 hrs followed by re-plating on tryptic soy agar plates at 37 degC for 18 hrs by broth microdilution assay; type: functional; details: NRS384 USA300, 18 h
Staphylococcus aureus [24] = assay: Antibacterial activity against methicillin-resistant Staphylococcus aureus NRS123 USA400 after 18 hrs by broth microdilution assay; type: functional; details: NRS123 USA400, 18 h; method in brief: as §1
Staphylococcus aureus [25] = assay: Bactericidal activity against methicillin-resistant Staphylococcus aureus NRS386 incubated fo 18 hrs followed by re-plating on tryptic soy agar plates at 37 degC for 18 hrs by broth microdilution assay; type: functional; details: NRS386, 18 h
Staphylococcus aureus [26] = assay: Antibacterial activity against methicillin-sensitive Staphylococcus aureus NRS107 after 18 hrs by broth microdilution assay; type: functional; details: NRS107, 18 h; method in brief: as §1
Staphylococcus aureus [27] = assay: Antibacterial activity against vancomycin-resistant Staphylococcus aureus VRS12 after 18 hrs by broth microdilution assay; type: functional; details: VRS12, 18 h; method in brief: as §1

With `Cc1nc(-c2ccc(C(C)(C)C)cc2)sc1-c1ccnc(N=C(N(C)C)N(C)C)n1` the MIC (Staphylococcus aureus [1]) was greater than 50 µg/mL.

For `CO[C@H]1/C=C/O[C@@]2(C)Oc3c(C)c(O)c4c(O)c(c(/C=N/N5CCN(C)CC5)c(O)c4c3C2=O)NC(=O)/C(C)=C\C=C\[C@H](C)[C@H](O)[C@@H](C)[C@@H](O)[C@@H](C)[C@H](OC(C)=O)[C@@H]1C` [RIFAMPIN], the Ratio (Staphylococcus aureus [2]) was greater than 500000.

For `Cc1nc(-c2ccc(C(C)(C)C)cc2)sc1-c1ccnc(NC2CCCC2)n1`, the MIC (Staphylococcus aureus [1]) was greater than 50 µg/mL.

For `Cc1nc(-c2ccc(C(C)(C)C)cc2)sc1-c1ccnc(NC(=N)N2CCOCC2)n1`, the Activity (Staphylococcus aureus [3]) was 18.1%, the selectivity ratio at 2 h, 32 ug/ml [4] was 8 to 30 and the Activity (Caco-2) was “Non-Toxic”. For the same molecule, the Activity (Staphylococcus aureus [5]) was 28.3%, the MIC (Staphylococcus aureus [6]) was 4 µg/mL (≈ 9.16 µM) and the MIC [7] was 4 µg/mL (≈ 9.16 µM). The inhibition (Staphylococcus aureus [8]) was “Dose-dependent effect”, the MIC (Staphylococcus aureus [9]) was 4 µg/mL (≈ 9.16 µM) and the MIC (Staphylococcus aureus [10]) was 4 µg/mL (≈ 9.16 µM). The MBC (Enterococcus faecium [11]) was 8 µg/mL (≈ 18.3 µM), the MIC (Enterococcus faecalis) was 4 µg/mL (≈ 9.16 µM) and the Activity (Staphylococcus aureus [12]) was “Active”. It also gave an MIC (Staphylococcus aureus [1]) of 1.17 µg/mL (≈ 2.68 µM), an MIC (Enterococcus faecium [13]) of 4 µg/mL (≈ 9.16 µM) and an MBC [14] of 4 µg/mL (≈ 9.16 µM).

Work on `Cc1nc(-c2ccc(C(C)(C)C)cc2)sc1-c1ccnc(N)n1` yielded an MIC (Staphylococcus aureus [1]) of 6.25 µg/mL (≈ 19.3 µM).

For `CC(=O)NC[C@H]1CN(c2ccc(N3CCOCC3)c(F)c2)C(=O)O1` [LINEZOLID], the MBC (Staphylococcus aureus [15]) was 64 µg/mL (≈ 190 µM), the MBC (Staphylococcus aureus [16]) was 32 µg/mL (≈ 94.9 µM) and the MBC (Staphylococcus aureus [17]) was 16 µg/mL (≈ 47.4 µM). For the same molecule, the MBC (Staphylococcus aureus [18]) was 16 µg/mL (≈ 47.4 µM), the MIC (Staphylococcus aureus [19]) was 1 µg/mL (≈ 2.96 µM) and the MBC (Staphylococcus aureus [20]) was 16 µg/mL (≈ 47.4 µM). It also gave an MBC (Staphylococcus aureus [21]) greater than 64 µg/mL, an MBC (Staphylococcus aureus [22]) of 64 µg/mL (≈ 190 µM) and an MBC (Staphylococcus aureus [23]) of 32 µg/mL (≈ 94.9 µM). It also gave an MIC (Staphylococcus aureus [9]) of 1 µg/mL (≈ 2.96 µM), an MIC (Staphylococcus aureus [10]) of 1 µg/mL (≈ 2.96 µM) and an MIC (Staphylococcus aureus [24]) of 1 µg/mL (≈ 2.96 µM). It also gave an MBC (Staphylococcus aureus [25]) of 64 µg/mL (≈ 190 µM), an MIC (Staphylococcus aureus [26]) of 1 µg/mL (≈ 2.96 µM) and an MIC (Staphylococcus aureus [27]) of 1 µg/mL (≈ 2.96 µM).
